Entries after “also recorded” stand apart in the source; their conditions may differ.
Tests used:
[1] = test system: AR target gene PSA mRNA in LNCaP cells; test: Suppression of DHT-induced PSA mRNA in LNCaP cells; assay type: cell-based, human; conditions: 25 μM, 24-h co-exposure to 1 nM DHT
In short: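 LNCaP cells (passages 4–6) were grown in RPMI-1640 with 10% FBS, then moved to phenol red-free RPMI-1640 with 5% dextran/charcoal-treated serum. After 24 h in fresh medium they were co-treated for 24 h with test compound and DHT (1 nM). PSA mRNA was measured by qRT-PCR (PBGD reference, comparative Ct) and expressed relative to DHT alone. Three independent experiments, n=6.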

estrogen receptor (ER) [2] = molecular target: T1, estrogen receptor (ER) (Homo sapiens, UniProt P03372); test: ER-CALUX assay, ER-agonistic activity; assay type: cell-based; conditions: T47D.Luc cells, 24 h; for ER-agonistic Response at 10 μM (% of E2max): relative to E2 (15 pM)
T1 sequence (P03372 whole entry): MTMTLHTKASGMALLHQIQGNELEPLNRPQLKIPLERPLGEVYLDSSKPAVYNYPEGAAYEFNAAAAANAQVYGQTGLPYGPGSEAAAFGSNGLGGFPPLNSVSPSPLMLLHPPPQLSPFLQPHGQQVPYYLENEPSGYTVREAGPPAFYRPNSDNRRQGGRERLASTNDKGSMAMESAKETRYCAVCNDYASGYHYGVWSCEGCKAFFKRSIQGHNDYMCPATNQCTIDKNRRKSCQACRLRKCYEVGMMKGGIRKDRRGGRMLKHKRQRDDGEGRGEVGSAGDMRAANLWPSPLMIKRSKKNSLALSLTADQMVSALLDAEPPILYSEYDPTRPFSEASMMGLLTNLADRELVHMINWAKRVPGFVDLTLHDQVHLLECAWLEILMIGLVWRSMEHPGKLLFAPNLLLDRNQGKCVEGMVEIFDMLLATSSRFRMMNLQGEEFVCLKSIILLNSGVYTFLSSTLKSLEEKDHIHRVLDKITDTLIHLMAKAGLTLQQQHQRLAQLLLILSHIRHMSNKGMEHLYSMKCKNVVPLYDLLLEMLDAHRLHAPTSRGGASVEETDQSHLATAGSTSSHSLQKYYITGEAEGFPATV
In short: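 T47D.Luc cells (passages 22–25) stably carry pEREtataLuc and were exposed in phenol red-free DMEM/F12 with 5% charcoal/dextran FBS. Cells were seeded at 20,000 cells/cm2 and dosed 24 h later with test compound in DMSO for 24 h. They were then lysed (10 mM Tris, 2 mM DTT, 2 mM EGTA, pH 7.8) and luciferase measured. RLU minus DMSO control gave fold induction relative to E2 (15 pM) maximum.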

ER = conditions: ref Hamers et al. 2011; cited from earlier work
AR = conditions: ref Hamers et al. 2011; cited from earlier work
[3] = test system: ER target gene TFF1 mRNA in MCF-7 cells; test: Modulation of E2-induced TFF1 mRNA in MCF-7 cells; assay type: cell-based, human; conditions: 25 μM, 24 h, co-exposure with E2
In short: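 MCF-7 cells (passages 15–18) in phenol red-free DMEM/F12 with 5% charcoal/dextran FBS were co-exposed for 24 h to test compound (25 μM) plus E2 (5 pM). TFF1 mRNA was measured by qRT-PCR: RT 50°C 20 min, 95°C 15 min, then 40 cycles of 95°C 15 s/60°C 60 s. PBGD was the reference gene, with comparative Ct analysis. Three independent experiments, n=6.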

estrogen receptor (ER) [4] = molecular target: T1, estrogen receptor (ER); test: ER-CALUX assay, ER-antagonistic activity, co-exposure with E2; assay type: cell-based; conditions: T47D.Luc cells, 24 h; for ER-antagonistic Response at 25 μM (% of E2 response): in the presence of E2 (5 pM); for Modulation of E2-dependent induction of luciferase activity, in words: combined exposure with E2 (5 pM)
In short: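 ER-CALUX in T47D.Luc cells (passages 22–25) kept in phenol red-free DMEM/F12 with 5% charcoal/dextran FBS. Test compound in DMSO was co-exposed with E2 (5 pM) for 24 h, then cells were lysed at pH 7.8 and luciferase read. IC25/IC50 are concentrations inhibiting E2-induced luciferase by 25/50%, calculated from full dose-response curves. Three independent experiments in triplicate.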

[5] = test system: all cell lines (T47D.Luc, MCF-7, LNCaP, HepaRG); test: Cytotoxicity, neutral red assay; assay type: cell-based, human; conditions: up to 25 μM concentration
[6] = test system: CAR-dependent CYP2B6 mRNA in HepaRG cells; test: CAR-agonistic response: induction of CYP2B6 mRNA in differentiated HepaRG cells; assay type: cell-based, human; conditions: CYP2B6 mRNA, HepaRG, 24 h, relative to PB (2 mM)
In short: (§1)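 Differentiated HepaRG cells (passages 7–9) were grown 14 days in growth medium, then 14 days in differentiation medium, and returned to growth medium 3 days before a 24 h exposure to test compound (0.01–25 μM). CYP2B6 and CYP3A4 mRNA were measured by qRT-PCR (PBGD reference, comparative Ct) relative to PB (2 mM) and RIF (50 μM), respectively. EC25/EC50 were taken from dose-response curves.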

[7] = test system: PXR-dependent CYP3A4 mRNA in HepaRG cells; test: PXR-agonistic response: induction of CYP3A4 mRNA in differentiated HepaRG cells; assay type: cell-based, human; conditions: 24 h
In short: as §1

RyRs = conditions: ref Pessah et al. 2009; cited from earlier work
[8] = test system: CYP2B6 mRNA (CAR-dependent); test: CAR-agonistic response: induction of CYP2B6 mRNA in differentiated HepaRG cells; assay type: cell-based, human; conditions: human, differentiated HepaRG cells
In short: as §1

[9] = test system: ER target gene TFF1 mRNA in MCF-7 cells; test: Induction of TFF1 mRNA in MCF-7 cells; assay type: cell-based, human; conditions: 25 μM, 24 h
In short: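 MCF-7 cells (passages 15–18) were moved to phenol red-free DMEM/F12 with 5% charcoal/dextran FBS and 1% non-essential amino acids. After 24 h in fresh medium they were treated for 24 h with 25 μM test compound. TFF1 mRNA was quantified by one-step qRT-PCR (PBGD reference, comparative Ct) and expressed relative to maximal induction by E2 (15 pM). Three independent experiments, n=6.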

[10] = CYP3A4 mRNA, relative to RIF (50 μM)

SMILES: Clc1ccc(Cl)c(-c2c(Cl)ccc(Cl)c2Cl)c1Cl (racemic) [(±)-PCB 136, 2,2',3,3',6,6'-hexachlorobiphenyl]
- Antiandrogenic activity (suppression of DHT-induced PSA mRNA), in words [1]: significant antiandrogenic activity
- ER-mediated activity (induction of luciferase), in words (estrogen receptor (ER) [2]): intermediate effect
- ER-agonistic Response at 10 μM (% of E2max) (estrogen receptor (ER) [2]): 63 % of E2max
- ER activity in luciferase reporter gene assays, in words (ER): ER-agonistic
- AR activity in luciferase reporter gene assays, in words (AR): AR-antagonistic
- Effect on E2-induced TFF1 gene expression, in words [3]: significantly potentiated the E2-induced TFF1 gene expression
- ER-antagonistic Response at 25 μM (% of E2 response) (estrogen receptor (ER) [4]): 81 % of E2 response
- Cytotoxicity [5]: no cytotoxicity was observed

SMILES: Clc1ccc(Cl)c(-c2c(Cl)ccc(Cl)c2Cl)c1Cl [(−)-PCB 136, 2,2',3,3',6,6'-hexachlorobiphenyl]
- CAR-agonistic Maximum response at 5 μM (% of PB max) [6]: 51 % of PB max
- CAR-agonistic response EC25 [6]: 0.7 µM
- ER-mediated activity (induction of luciferase), in words (estrogen receptor (ER) [2]): did not induce a significant increase of luciferase activity
- ER-agonistic Response at 10 μM (% of E2max) (estrogen receptor (ER) [2]): 27 % of E2max
- PXR-dependent CYP3A4 mRNA induction, in words [7]: significantly more potent inducer of PXR activity than (+)-PCB 136; also recorded: significantly more potent inducer of CYP3A4 mRNA than (+)-PCB 136
- PXR-agonistic Maximum response at 25 μM (% of RIF max) [7, 10]: 38 % of RIF max
- PXR-agonistic response EC25 [7, 10]: 7.4 µM
- Effect on E2-induced TFF1 gene expression, in words [3]: inactive
- Activity towards RyR, in words (RyRs): activate RyRs
- ER-antagonistic Response at 25 μM (% of E2 response) (estrogen receptor (ER) [4]): 27 % of E2 response
- Modulation of E2-dependent induction of luciferase activity, in words (estrogen receptor (ER) [4]): exhibited antiestrogenic effects, especially at higher concentrations

SMILES: Clc1ccc(Cl)c(-c2c(Cl)ccc(Cl)c2Cl)c1Cl [(+)-PCB 136, 2,2',3,3',6,6'-hexachlorobiphenyl]
- CAR-agonistic Maximum response at 5 μM (% of PB max) [6]: 38 % of PB max
- CAR-agonistic response EC25 [6]: 1.0 µM
- EC50 at 24 h [8]: 6.6 µM
- ER-mediated activity (induction of luciferase), in words (estrogen receptor (ER) [2]): estrogenic; also recorded: strong ER-mediated activity
- ER-agonistic Response at 10 μM (% of E2max) (estrogen receptor (ER) [2]): 89 % of E2max
- PXR-agonistic Maximum response at 25 μM (% of RIF max) [7, 10]: 17 % of RIF max
- Effect on E2-induced TFF1 gene expression, in words [3]: significantly potentiated the E2-induced TFF1 gene expression
- Activity towards RyR, in words (RyRs): no significant activity towards the RyR
- ER-antagonistic Response at 25 μM (% of E2 response) (estrogen receptor (ER) [4]): 123 % of E2 response
- Modulation of E2-dependent induction of luciferase activity, in words (estrogen receptor (ER) [4]): slightly potentiated E2-dependent induction of luciferase activity
- Estrogenicity (TFF1 mRNA induction), in words [9]: relatively high estrogenicity
